One assay deals with Mucor plumbeus. Nature of the assay: Antimicrobial activity against Mucor plumbeus MUCL 49355 after 16 to 48 hrs by serial dilution method. In kind it is functional. In a few lines:
(§1)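 Yeasts and filamentous fungi were tested by serial dilution in 96-well plates in YMG medium. Inoculum was adjusted to 6.7 × 10^5 cells/mL. Highest tested level was 67 μg/mL (from 20 μL of 1 mg/mL stock) or 100 μg/mL (from 20 μL of 1.5 mg/mL stock). Ethanol (20 μL) was the negative control.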

For the next assay, the system named is Yamadazyma tenuis. Nature of the assay: Antimicrobial activity against Candida tenuis MUCL 29892 after 16 to 48 hrs by serial dilution method. It counts as functional. In a few lines:
as §1

Another assay relates to Bacillus subtilis. The experiment in a line: Antimicrobial activity against Bacillus subtilis DSM10 after 16 to 48 hrs by serial dilution method. In kind it is functional. Put shortly:
(§2)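 Inoculum was adjusted to 6.7 × 10^5 cells/mL. Top concentration was 67 μg/mL (20 μL of 1 mg/mL stock) or 100 μg/mL (20 μL of 1.5 mg/mL stock). Ethanol (20 μL) served as negative control.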

Assay [1] deals with Schizosaccharomyces pombe. Nature of the assay: Antimicrobial activity against Schizosaccharomyces pombe DSM 70572 after 16 to 48 hrs by serial dilution method. It counts as functional, organism-based. Put shortly:
as §1

The test system of the next assay is Wickerhamomyces anomalus. The experiment in a line: Antimicrobial activity against Pichia anomala DSM 6766 after 16 to 48 hrs by serial dilution method. It counts as functional. In a few lines: as §1
The next assay has as its system Candida albicans. Nature of the assay: Antimicrobial activity against Candida albicans DSM 1665 after 16 to 48 hrs by serial dilution method. In kind it is functional. Put shortly: as §1
The test system of another assay is Rhodotorula glutinis. The experiment in a line: Antimicrobial activity against Rhodotorula glutinis DSM 10134 after 16 to 48 hrs by serial dilution method. It counts as functional. In a few lines: as §1
For another assay, the system named is Mucor hiemalis. Nature of the assay: Antimicrobial activity against Mucor hiemalis DSM 2656 after 16 to 48 hrs by serial dilution method. It counts as functional. In a few lines:
as §1

In a further assay the test system is Micrococcus luteus. The experiment in a line: Antimicrobial activity against Micrococcus luteus DSM 1790 after 16 to 48 hrs by serial dilution method. In kind it is functional. Put shortly:
as §2

A further assay concerns Staphylococcus aureus. The experiment in a line: Antimicrobial activity against Staphylococcus aureus DSM 346 after 16 to 48 hrs by serial dilution method. It counts as functional. In a few lines:
as §2

For assay [2], the system named is Mycolicibacterium smegmatis. The experiment in a line: Antimicrobial activity against Mycobacterium smegmatis DSM 44200 after 16 to 48 hrs by serial dilution method. In kind it is functional. In a few lines: as §2
The test system of a further assay is Escherichia coli. The experiment in a line: microbe, parasite or virus in culture. As to conditions: DSM 498.
Another assay relates to L929. The experiment in a line: Cytotoxicity against mouse L929 cells after 5 days by MTT assay. It counts as functional, cell-based. As to conditions: L929, 120 h. In a few lines:
(§3)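 Mouse fibroblast L929 and HeLa-derived KB3.1 cells were seeded at 6 × 10^3 cells/well in 96-well plates. Cells were exposed to compounds for 5 days, and IC50 was determined.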

A further assay has as its system KB 3-1. Nature of the assay: Cytotoxicity against human KB3-1 cells after 5 days by MTT assay. In kind it is functional, cell-based. As to conditions: KB 3-1, 120 h. In a few lines: as §3
For orientation: Tetrazolium dyes change colour on reduction, which living cells bring about.

Values after ≈ are worked out from the molar mass of the structure shown. Active and inactive are the calls of the source. The calls are words filed in the database; no cut-off is given here.

On to `C[C@@H]1CO[C@@H]2C3=C(CC4[C@H](C(=O)O)CCC5[C@@H]1CC[C@]452)C(=O)C(SC[C@H](O)C(=O)O)=CC3=O` (stereo partly specified), for which the result (with Mucor plumbeus; in the assay on Yamadazyma tenuis; with Bacillus subtilis; in assay [1]; with Wickerhamomyces anomalus; in the assay with Candida albicans) was inactive. For the same compound, the outcome (in the assay on Rhodotorula glutinis; with Mucor hiemalis; in the assay on Micrococcus luteus; in the assay on Staphylococcus aureus; in assay [2]) was inactive.
As for `O=C(O)c1cn(C2CC2)c2cc(N3CCNCC3)c(F)cc2c1=O` [CIPROFLOXACIN], the MIC in the assay with Escherichia coli came to 3.1 mg/L (≈ 9.36 µM).
The compound `CC1(C)S[C@@H]2[C@H](NC(=O)Cc3ccccc3)C(=O)N2[C@H]1C(=O)O` [PENICILLIN G] registered an MIC in the assay with Bacillus subtilis of 6.3 mg/L (≈ 18.8 µM).
For `C[C@@H]1CO[C@@H]2C3=C(C(=O)C=CC3=O)[C@H]3OC(=O)[C@@H]4CC[C@H]5[C@@H]1CC[C@@]25[C@@H]34` (racemic), the MIC against Mucor plumbeus turned out to be 100 mg/L (≈ 282 µM); with Yamadazyma tenuis it was 100 mg/L (≈ 282 µM); with Bacillus subtilis, 100 mg/L (≈ 282 µM); in the assay on Wickerhamomyces anomalus (Hansenula anomala), 66.7 mg/L (≈ 188 µM); with Rhodotorula glutinis, 33.3 mg/L (≈ 94 µM); against Mucor hiemalis it was 16.7 mg/L (≈ 47.1 µM). In the assay on Staphylococcus aureus, the MIC was determined as 66.7 mg/L (≈ 188 µM). The outcome (in [1]; in the assay with Candida albicans; in the assay on Micrococcus luteus; in [2]) was inactive. The IC50 with L929 was 2.2 mg/L (≈ 6.21 µM); in the assay with KB 3-1 it was 2.8 mg/L (≈ 7.9 µM).
As to `C[C@@H]1CO[C@@H]2c3c(O)cc4scnc4c3C[C@H]3[C@H](C(=O)O)CC[C@H]4[C@@H]1CC[C@@]243`, the result (with Mucor plumbeus; with Bacillus subtilis; in assay [1]; in the assay with Candida albicans; in the assay with Mucor hiemalis; with Micrococcus luteus) was inactive. The result (in the assay on Staphylococcus aureus; in assay [2]) was inactive. The figures for the MIC against Yamadazyma tenuis, against Wickerhamomyces anomalus (Hansenula anomala) and against Rhodotorula glutinis were 100 mg/L (≈ 250 µM), 66.7 mg/L (≈ 167 µM) and 33.3 mg/L (≈ 83.4 µM), respectively.
With NYSTATIN, the MIC in the assay with Mucor plumbeus turned out to be 12.5 mg/L; with Yamadazyma tenuis it was 12.5 mg/L; in assay [1] it was 16.7 mg/L; against Wickerhamomyces anomalus it was 16.7 mg/L; in the assay with Candida albicans it was 16.7 mg/L; in the assay with Rhodotorula glutinis, 16.7 mg/L. The MIC with Mucor hiemalis was determined as 16.7 mg/L.
As to `CN(C)[C@@H]1C(O)=C(C(N)=O)C(=O)[C@@]2(O)C(O)=C3C(=O)c4c(O)cccc4[C@@](C)(O)[C@H]3[C@H](O)[C@@H]12` [OXYTETRACYCLINE], the results for the MIC against Micrococcus luteus and against Staphylococcus aureus were 0.4 mg/L (≈ 0.869 µM) and 6.7 mg/L (≈ 14.6 µM), respectively.
`CC(=O)N[C@@H](CSC1=CC(=O)C2=C(CC3[C@H](C(=O)O)CCC4[C@@H]5CC[C@]34[C@@H]2OC[C@H]5C)C1=O)C(=O)O` (stereo partly specified): the result (with Mucor plumbeus; in the assay on Bacillus subtilis; in assay [1]; in the assay on Candida albicans; with Mucor hiemalis; in the assay with Micrococcus luteus) was inactive. For the same compound, the result (in the assay on Staphylococcus aureus; in [2]) was inactive. In addition, the MIC was 100 mg/L (≈ 193 µM) against Yamadazyma tenuis, 66.7 mg/L (≈ 129 µM) against Wickerhamomyces anomalus (Hansenula anomala) and 33.3 mg/L (≈ 64.3 µM) in the assay on Rhodotorula glutinis.
`C[C@@H]1CO[C@@H]2C3=C(CC4[C@H](C(=O)O)CCC5[C@@H]1CC[C@]452)C(=O)C=CC3=O` (stereo partly specified): the MIC against Mucor plumbeus is 100 mg/L (≈ 281 µM); in the assay with Yamadazyma tenuis it was 25 mg/L (≈ 70.1 µM); with Bacillus subtilis, 50 mg/L (≈ 140 µM); against Wickerhamomyces anomalus (Hansenula anomala), 66.7 mg/L (≈ 187 µM); in the assay with Candida albicans it was 33.3 mg/L (≈ 93.4 µM); in the assay on Rhodotorula glutinis it was 16.7 mg/L (≈ 46.9 µM). Also, the MIC was found to be 8.3 mg/L (≈ 23.3 µM) in the assay with Mucor hiemalis, 66.7 mg/L (≈ 187 µM) in the assay on Micrococcus luteus and 33.3 mg/L (≈ 93.4 µM) against Staphylococcus aureus. Moreover, the outcome in assay [1] and in assay [2] was inactive. Further, the IC50 in the assay with L929 was found to be 7.5 mg/L (≈ 21 µM); with KB 3-1, 8.5 mg/L (≈ 23.8 µM).
With `NC[C@H]1O[C@H](O[C@H]2[C@H](O)[C@@H](O[C@H]3O[C@H](CO)[C@@H](O)[C@H](N)[C@H]3O)[C@H](N)C[C@@H]2N)[C@H](O)[C@@H](O)[C@@H]1O` [KANAMYCIN], the MIC in [2] came to 0.4 mg/L (≈ 0.826 µM).

What is called IC50 is the point on the concentration scale where inhibition reaches its midpoint. A high value points to lower potency.
